Results from ChEMBL document CHEMBL1147085, “Metabolism and pharmacokinetics of a novel Src kinase inhibitor TG100435 ([7-(2,6-dichloro-phenyl)-5-methyl-benzo[1,2,4]triazin-3-yl]-[4-(2-pyrrolidin-1-yl-ethoxy)-phenyl]-amine) and its active N-oxide metabolite TG100855 …” (Drug Metab Dispos, 2007).

Columns and labels:
[1] = test system: Mus musculus; assay: Volume of distribution in BALB/c mouse at 5 mg/kg, ip; type: ADME, organism-based; design: dose 5 mg/kg, route intraperitoneal; settings: in vivo
Procedure, shortened: (§1)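 Male BALB/c mice (~25 g); fasted overnight for single p.o. dosing, not fasted for i.v. or i.p. dosing. Composite blood sampling, n=3 per time point: 5, 15, 30 min, 1, 3, 6, 24, 48 hr after i.v. dose; 0.5, 1, 3, 5, 8, 24, 30, 48 hr after p.o. or i.p. dose. Heparinized plasma, both parent and N-oxide measured by LC/MS/MS (MRM 494.2/98.1 and 510.2/98.1); non-compartmental analysis, AUC by linear trapezoidal rule.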

[2] = test system: Rattus norvegicus; assay: AUC (0 to last) in Sprague-Dawley rat assessed as AUC of ([7-(2,6-Dichloro-phenyl)-5-methyl-benzo[1,2,4]triazin-3-yl]-[4-(2-pyrrolidin-1-yl-ethoxy)-phenyl]-amine) at 25 mg/kg, po; settings: in vivo
[3] = test system: Mus musculus; assay: AUC (0 to last) in BALB/c mouse assessed as AUC of ([7-(2,6-Dichloro-phenyl)-5-methyl-benzo[1,2,4]triazin-3-yl]-[4-(2-pyrrolidin-1-yl-ethoxy)-phenyl]-amine) at 25 mg/kg, po; settings: in vivo
[4] = Clearance in BALB/c mouse at 5 mg/kg, ip; type: ADME, organism-based; design: dose 5 mg/kg, route intraperitoneal; settings: in vivo; procedure, shortened: as §1
[5] = Tmax in BALB/c mouse at 25 mg/kg, po; type: ADME, organism-based; design: dose 25 mg/kg, route oral; settings: in vivo
[6] = Volume of distribution in BALB/c mouse at 5 mg/kg, iv; type: ADME, organism-based; design: dose 5 mg/kg, route intravenous; settings: in vivo
[7] = Half life in Sprague-Dawley rat at 5 mg/kg, ip; type: ADME, organism-based; design: dose 5 mg/kg, route intraperitoneal; settings: in vivo
[8] = AUC (0 to infinity) in Sprague-Dawley rat at 5 mg/kg, iv; type: ADME, organism-based; design: time infinity, dose 5 mg/kg, route intravenous; settings: plasma
[9] = test system: Rattus norvegicus; assay: Tmax in Sprague-Dawley rat assessed as Tmax of ([7-(2,6-Dichloro-phenyl)-5-methyl-benzo[1,2,4]triazin-3-yl]-[4-(2-pyrrolidin-1-yl-ethoxy)-phenyl]-amine) at 25 mg/kg, po; settings: in vivo
[10] = Half life in BALB/c mouse at 5 mg/kg, iv; type: ADME, organism-based; design: dose 5 mg/kg, route intravenous; settings: in vivo; procedure, shortened: as §1
[11] = Clearance in BALB/c mouse at 5 mg/kg, iv; type: ADME, organism-based; design: dose 5 mg/kg, route intravenous; settings: in vivo; procedure, shortened: as §1
[12] = Volume of distribution in Sprague-Dawley rat at 5 mg/kg, iv; type: ADME, organism-based; design: dose 5 mg/kg, route intravenous; settings: in vivo
[13] = test system: Rattus norvegicus; assay: AUC (0 to infinity) in Sprague-Dawley rat assessed as AUC of ([7-(2,6-Dichloro-phenyl)-5-methyl-benzo[1,2,4]triazin-3-yl]-[4-(2-pyrrolidin-1-yl-ethoxy)-phenyl]-amine) at 25 mg/kg, po; settings: in vivo
[14] = target: Tyrosine-protein kinase Lyn (Homo sapiens, UniProt P07948); assay: Inhibition of Lyn by luminescence based kinase assay
[15] = test system: Rattus norvegicus; assay: AUC (0 to infinity) in Sprague-Dawley rat assessed as AUC of ([7-(2,6-Dichloro-phenyl)-5-methyl-benzo[1,2,4]triazin-3-yl]-[4-(2-pyrrolidin-1-yl-ethoxy)-phenyl]-amine) at 5 mg/kg, ip; type: ADME, organism-based, Plasma; design: time infinity, dose 5 mg/kg, route intraperitoneal; settings: in vivo
[16] = AUC (0 to infinity) in Sprague-Dawley rat at 5 mg/kg, ip; type: ADME, organism-based; design: time infinity, dose 5 mg/kg, route intraperitoneal; settings: plasma
[17] = AUC (0 to last) in Sprague-Dawley rat at 25 mg/kg, po; type: ADME, organism-based; design: time 0 - last, dose 25 mg/kg, route oral; settings: plasma
[18] = AUC (0 to infinity) in Sprague-Dawley rat at 25 mg/kg, po; type: ADME, organism-based; design: time infinity, dose 25 mg/kg, route oral; settings: plasma
[19] = AUC (0 to infinity) in BALB/c mouse at 5 mg/kg, ip; type: ADME, organism-based; design: time infinity, dose 5 mg/kg, route intraperitoneal; settings: plasma; procedure, shortened: as §1
[20] = test system: Rattus norvegicus; assay: Volume of distribution in Sprague-Dawley rat at 5 mg/kg, ip; type: ADME, organism-based; design: dose 5 mg/kg, route intraperitoneal; settings: in vivo
[21] = test system: Mus musculus; assay: Drug level in BALB/c mouse plasma at 5 mg/kg, ip; type: ADME, organism-based; design: dose 5 mg/kg, route intraperitoneal; settings: in vivo; procedure, shortened: as §1
[22] = Cmax in Sprague-Dawley rat at 25 mg/kg, po; type: ADME, organism-based; design: dose 25 mg/kg, route oral; settings: in vivo
[23] = target: Tyrosine-protein kinase Lck (Homo sapiens, UniProt P06239); assay: Inhibition of Lck by luminescence based kinase assay
[24] = Clearance in Sprague-Dawley rat at 5 mg/kg, iv; type: ADME, organism-based; design: dose 5 mg/kg, route intravenous; settings: in vivo

Chain of Tyrosine-protein kinase Lck (P06239 whole entry): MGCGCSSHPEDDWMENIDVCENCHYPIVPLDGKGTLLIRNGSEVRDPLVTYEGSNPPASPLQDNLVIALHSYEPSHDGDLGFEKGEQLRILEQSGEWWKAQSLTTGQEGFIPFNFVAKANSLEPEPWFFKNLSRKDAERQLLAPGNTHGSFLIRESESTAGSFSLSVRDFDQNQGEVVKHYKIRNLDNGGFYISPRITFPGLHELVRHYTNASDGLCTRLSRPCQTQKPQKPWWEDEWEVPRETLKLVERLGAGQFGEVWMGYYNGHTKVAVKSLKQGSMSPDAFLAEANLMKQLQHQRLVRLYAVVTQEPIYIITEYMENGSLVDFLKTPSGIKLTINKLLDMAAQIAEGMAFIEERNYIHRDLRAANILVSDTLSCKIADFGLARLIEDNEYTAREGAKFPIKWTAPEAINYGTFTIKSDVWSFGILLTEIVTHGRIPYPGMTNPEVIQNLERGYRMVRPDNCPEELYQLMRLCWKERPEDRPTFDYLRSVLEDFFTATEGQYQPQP
Chain of Tyrosine-protein kinase Lyn (P07948 whole entry): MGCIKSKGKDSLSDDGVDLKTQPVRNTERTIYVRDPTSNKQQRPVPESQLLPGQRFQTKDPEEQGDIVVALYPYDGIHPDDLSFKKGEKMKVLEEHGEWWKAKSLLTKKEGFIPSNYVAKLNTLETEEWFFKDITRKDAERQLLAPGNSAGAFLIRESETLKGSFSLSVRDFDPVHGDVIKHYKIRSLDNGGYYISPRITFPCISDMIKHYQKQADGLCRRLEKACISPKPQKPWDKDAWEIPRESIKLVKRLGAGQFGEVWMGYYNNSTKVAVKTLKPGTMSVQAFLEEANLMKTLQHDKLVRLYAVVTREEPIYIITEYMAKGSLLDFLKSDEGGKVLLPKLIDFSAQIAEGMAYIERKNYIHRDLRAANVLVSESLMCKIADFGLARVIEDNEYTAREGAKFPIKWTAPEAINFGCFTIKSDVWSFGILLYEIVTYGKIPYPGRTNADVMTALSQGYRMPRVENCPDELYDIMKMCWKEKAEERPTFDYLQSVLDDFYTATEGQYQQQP

Cc1cc(-c2c(Cl)cccc2Cl)cc2nnc(Nc3ccc(OCC[N+]4([O-])CCCC4)cc3)nc12
Vd [1]: 2.6 L/kg
AUC [2]: 881 ng·h/mL
AUC [3]: 1740 ng·h/mL
CL/F [4]: 11.6 mL/min/kg
Tmax [5]: 1 h
Vd [6]: 1.2 L/kg
half-life [7]: 2.3 h
AUC(0-inf) [8]: 6050 ng·h/mL
Tmax [9]: 4 h
half-life [10]: 0.9 h
clearance [11]: 15.6 mL/min/kg
Vd [12]: 1.9 L/kg
AUC [13]: 906 ng·h/mL
Ki [14]: 4.19 nM
AUC [15]: 498 ng·h/mL
AUC(0-inf) [16]: 4990 ng·h/mL
AUC(0-t) [17]: 467 ng·h/mL
AUC(0-inf) [18]: 470 ng·h/mL
AUC(0-inf) [19]: 6520 ng·h/mL
Vd [20]: 3.3 L/kg
C0 [21]: 4100 ng/mL
Cmax [22]: 160 ng/mL
Ki [23]: 11.7 nM
clearance [24]: 13.8 mL/min/kg
